In ChEMBL document CHEMBL1130349, “Synthesis and structure-activity relationships of a new model of arylpiperazines. 3.1 2-[omega-(4-arylpiperazin-1-yl)alkyl]perhydropyrrolo- [1,2-c]imidazoles and -perhydroimidazo[1,5-a]pyridines: study of the influence of the terminal amide fragment on 5-HT1A affinity/selectivity” (J Med Chem, 1997):

What was measured:
[1] = target: T1, Alpha-1A adrenergic receptor (Rattus norvegicus, UniProt P43140); assay: Binding affinities against Alpha-1 adrenergic receptor (alpha1 adrenoceptor) using [3H]prazosin as radioligand in rat cerebral cortex membrane; format: cell membranes
T1 sequence (P43140 whole entry): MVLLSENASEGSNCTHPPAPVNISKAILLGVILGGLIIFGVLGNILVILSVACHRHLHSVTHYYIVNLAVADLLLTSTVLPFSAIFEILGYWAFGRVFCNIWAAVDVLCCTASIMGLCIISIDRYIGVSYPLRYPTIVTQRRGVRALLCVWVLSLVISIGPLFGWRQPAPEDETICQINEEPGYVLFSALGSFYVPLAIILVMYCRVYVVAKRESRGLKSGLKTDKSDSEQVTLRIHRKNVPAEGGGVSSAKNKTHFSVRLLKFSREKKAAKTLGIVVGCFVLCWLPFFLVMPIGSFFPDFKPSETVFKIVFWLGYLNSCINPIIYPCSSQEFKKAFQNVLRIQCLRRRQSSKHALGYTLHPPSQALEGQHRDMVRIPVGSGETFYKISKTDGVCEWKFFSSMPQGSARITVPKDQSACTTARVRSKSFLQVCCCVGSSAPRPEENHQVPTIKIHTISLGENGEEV
How it was run: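 Radioligand binding run by a cited earlier method; values are means ± SEM of two to four experiments, each in triplicate.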

[2] = Selectivity ratio of serotonin and alpha receptor; set-up: reference not given here
[3] = target: T2, 5-hydroxytryptamine receptor 1A (Rattus norvegicus, UniProt P19327); assay: Binding affinities against 5-hydroxytryptamine 1A receptor using [3H]8-OH-DPAT as radioligand in rat cerebral cortex membrane; format: cell membranes
T2 sequence (P19327 whole entry): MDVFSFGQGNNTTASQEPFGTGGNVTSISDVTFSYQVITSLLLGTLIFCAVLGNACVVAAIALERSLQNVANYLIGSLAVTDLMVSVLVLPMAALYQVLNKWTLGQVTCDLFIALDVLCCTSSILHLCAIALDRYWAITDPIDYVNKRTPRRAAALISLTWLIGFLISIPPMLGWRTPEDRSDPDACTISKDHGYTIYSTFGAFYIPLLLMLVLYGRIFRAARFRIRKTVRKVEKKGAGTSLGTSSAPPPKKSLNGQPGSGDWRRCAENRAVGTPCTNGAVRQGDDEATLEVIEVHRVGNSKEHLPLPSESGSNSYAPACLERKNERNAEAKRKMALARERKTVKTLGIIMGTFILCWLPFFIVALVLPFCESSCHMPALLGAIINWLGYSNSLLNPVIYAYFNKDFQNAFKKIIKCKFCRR
How it was run: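 Rat cerebral cortex homogenised in ice-cold 50 mM Tris-HCl (pH 7.7), washed twice, preincubated 10 min at 37 °C. Membranes (~1 mg protein) incubated 15 min at 37 °C with 0.6 nM [3H]-8-OH-DPAT across several competitor concentrations. Nonspecific binding defined by 10 μM 5-HT. Two to four experiments, each in triplicate.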

| Ki [1] | Ki ratio [2] | Structure (SMILES) | Ki [3] |
| --- | --- | --- | --- |
| 218 nM | 15.7 | COc1ccccc1N1CCN(CCCN2CC3CCCCN3C2)CC1 (stereo not given) | 13.9 nM |
| 3.1 nM | 0.7 | COc1ccccc1N1CCN(CCCN2C(=O)C3CCCN3C2=O)CC1 (stereo not given) |  |
| 363 nM | 12.5 | FC(F)(F)c1cccc(N2CCN(CCCN3CC4CCCN4C3)CC2)c1 (stereo not given) | 29.1 nM |
| 72.4 nM | 7.3 | O=C1C2CCCCN2C(=O)N1CCCCN1CCN(c2cccc(C(F)(F)F)c2)CC1 (stereo not given) |  |
| 109 nM | 28.7 | O=C1C2CCCN2C(=O)N1CCCN1CCN(c2cccc(C(F)(F)F)c2)CC1 (stereo not given) |  |
| 12.1 nM | 1.7 | O=C1C2CCCCN2C(=O)N1CCCCN1CCN(c2cccc(Cl)c2)CC1 (stereo not given) |  |
| 90.4 nM | 15.9 | O=C1C2CCCCN2C(=O)N1CCCN1CCN(c2cccc(C(F)(F)F)c2)CC1 (stereo not given) |  |
| 9.6 nM | 0.8 | O=C1C2CCCN2C(=O)N1CCCCN1CCN(c2cccc(Cl)c2)CC1 (stereo not given) |  |
| 9.9 nM | 2.4 | COc1ccccc1N1CCN(CCCN2C(=O)C3CCCCN3C2=O)CC1 (stereo not given) |  |
| 115 nM | 7.5 | FC(F)(F)c1cccc(N2CCN(CCCCN3CC4CCCCN4C3)CC2)c1 (stereo not given) | 15.3 nM |
| 72.6 nM | 4.1 | COc1ccccc1N1CCN(CCCCN2CC3CCCN3C2)CC1 (stereo not given) | 17.5 nM |
| 8.3 nM | 1.5 | COc1ccccc1N1CCN(CCCCN2C(=O)C3CCCN3C2=O)CC1 (stereo not given) |  |
| 64.9 nM | 27 | O=C1C2CCCN2C(=O)N1CCCCN1CCN(c2cccc(C(F)(F)F)c2)CC1 (stereo not given) |  |
| 8.6 nM | 1 | COc1ccccc1N1CCN(CCCCN2C(=O)C3CCCCN3C2=O)CC1 (stereo not given) |  |
| 45 nM | 8.8 | COc1ccccc1N1CCN(CCCCN2CC3CCCCN3C2)CC1 (stereo not given) | 5.1 nM |

| Structure (SMILES) | Ki [1] | Ki ratio [2] | Ki [3] |
| --- | --- | --- | --- |
| FC(F)(F)c1cccc(N2CCN(CCCN3CC4CCCCN4C3)CC2)c1 (stereo not given) | 278 nM | 11.4 | 24.3 nM |
| FC(F)(F)c1cccc(N2CCN(CCCCN3CC4CCCN4C3)CC2)c1 (stereo not given) | 240 nM | 19.5 | 12.3 nM |
| Clc1cccc(N2CCN(CCCCN3CC4CCCN4C3)CC2)c1 (stereo not given) | 64.9 nM | 2.3 | 28.1 nM |
| Clc1cccc(N2CCN(CCCCN3CC4CCCCN4C3)CC2)c1 (stereo not given) | 64.3 nM | 2.6 | 24.3 nM |
| COc1ccccc1N1CCN(CCCN2CC3CCCN3C2)CC1 (stereo not given) | 323 nM | 26 | 12.2 nM |
